Tested on: MS2 coat protein
Experiment: apparent Kd, MS2 coat protein; higher = weaker binding; RNA-MaP array; FMN 200 µM where present
Method in brief: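 Designs on Illumina sequencing-chip clusters, transcribed by stalled E. coli RNA polymerase, were exposed to SNAP-549-labelled MS2 coat protein in doubling steps from 0.7 or 1.5 nM up to 3 µM, without and then with constant ligand. The buffer held 100 mM Tris-HCl pH 7.5, 80 mM KCl, 4 mM MgCl2, BSA, DTT, yeast tRNA and Tween-20. Apparent Kd values are medians of filtered per-cluster binding-curve fits to green signal normalised to red-channel RNA signal and control-cluster median Fmax.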

[1] = designed as: ON switch for flavin mononucleotide, no ligand
[2] = ligand present: flavin mononucleotide, designed as: ON switch for flavin mononucleotide
[3] = designed as: OFF switch for flavin mononucleotide, no ligand
[4] = ligand present: flavin mononucleotide, designed as: OFF switch for flavin mononucleotide

Sequence | apparent Kd [1] | apparent Kd [2] | apparent Kd [3] | apparent Kd [4]
GAUUUGUGACAAUUACAUGAGGAUCACCCAUGUUGUAGUAUGCAGGAUAUGUGGUAUAUUAUUUAACAGAAGGGCAAUAAUUUU | 98 nM | 46.4 nM | – | –
CAGAGUUGGUAAGGAUAUCCCACAUUAUUCUGACCCGUGCAAGCUACAUGAGGAUCACCCAUGUGGGAGAAGGUGCGUUAAAGA | – | – | 39 nM | 35 nM
GUAGCAUACCGAGGAUAUUCAUACCGGAAACGGACAUGAGGAUCACCCAUGUUACGAAAGUAUUGGGAGAAGGCGGAAUGCUAC | 135 nM | 22.6 nM | – | –
GCGAUGAUCGAGAAGGCCACUACAUGAGGAUCACCCAUGUCGUGGUGUAUUGGAGGAUAUCGAUCGGCGUCUCAUGAGGACAUA | – | – | 4.65 nM | 5.78 nM
AUGCUUUAUGUAGGAUAUUCAAACAAAGAGAAUGGAGAAGGACAUGAGGAUCACCCAUGUAGAAUGAUGUUAGAUAUCAUAUAU | – | – | 16.3 nM | 14.4 nM
AAUUAGGUCACAGGAUAUACUUCAUCCAUAGAUGUAGAAGGGUGUCAGAAUAAUUUCUUACAUGAGGAUCACCCAUGUUUCCAC | 108 nM | 48.1 nM | – | –
GUGCUCGUGUGAGGAUAUGCUGCCGGGUCGGCUGCAGAAGGUACUAUUAUACAUGAGGAUCACCCAUGUCGCUUUUCUCCGGUG | 45.6 nM | 44.9 nM | – | –
AGAUUUAAUACAGGAUAUGUUAGUAUACAGUUGAUUGGUUAUUACAUUAUGACAGAAGGGUAGAACAUGAGGAUCACCCAUGUA | 241 nM | 115 nM | – | –
GUAAUUAAGAGAGGAUAUUGACAUGAGGAUCACCCAUGUAUUUGGGAGUGUUCACUGAAUUCUUACGAGAAGGCUUUUAAAUAC | – | – | 329 nM | 285 nM
AGUCAUACAGGAUAUACAUGAGGAUCACCCAUGUUUAUCCUAAAAAAGUGAUCCUCAUGUAGAAGGGUAUGACA | – | – | 15.2 nM | 18.9 nM
CAGACCGGCGCAGGAUAUGUCGACAUGAGGAUCACCCAUGUAAGCCUUGUCUGGUCCGGUGUGUGACAGAAGGGUGUCGGCCAA | – | – | 29.5 nM | 21.9 nM
CGCUGUCAUGCAGGAUAUGCAUUGGUUUACAAUGCAGAAGGGCGAUUACAUGAGGAUCACCCAUGUGUAGACAGUGAAGAAGAG | 157 nM | 12.9 nM | – | –
CGCUACUACCAGAAGGACAUGAGGAUCACCCAUGUAGGAUAUGGGUUACACGUUCCUGUGAAUUGUAACGACGCUACGUAUGCG | 203 nM | 13.4 nM | – | –
CUUUCGUGAGGAUAUGUGGCUUAAAUCGUGAGAUCGAGGCUACAGAAGGCACAUGAGGAUCACCCAUGUUCCUC | – | – | 36 nM | 569 nM
CUUUUGUGAGGAUAUUAGUAGUAAAUGAAUAAAAUUAUUACUGAGAAGGUACAUGAGGAUCACCCAUGUUCCUC | – | – | 16.8 nM | 24.6 nM
GCCGAAAAUGUGAGGAUAUACCUAUGGAAACAUAGGUAGAAGGCACAUGAGGAUCACCCAUGUGUCCAAACGGC | – | – | 19.9 nM | 64.6 nM
AAACUGGAGGACAAGGAUAUGUGCUCUACGACAUGAGGAUCACCCAUGUGAGACGUAGUAGUGAAACAGAAGGUGUCCUAUUGUA | 20.1 nM | 11.6 nM | – | –
UCGAUGCUAGGAUAUACUUAUAAAACUACUGUAGAGUCUUCACAUGAGGAUCACCCAUGUAGAAGGAGCAUCUA | – | – | 20 nM | 16 nM
GGUACUCAAAGAGUACCAAUACGAACAUGAGGAUCACCCAUGUAGGAUAUUCUACUCAAAGAGUAGCAGAAGGACAUGUGCCUA | – | – | 10.8 nM | 13.1 nM
GGUACCAUGUAGAAGGCAGAUCUGAUUCAGAUCUGAGGAUAUACAUGAGGAUCACCCAUGUAAAGGCACCGCACGAGAGUGCAA | – | – | 32.4 nM | 108 nM
GGGCUCGUCGUAAACGACAUGAGGAUCACCCAUGUUGGGCACAGAAGGGCCUUCAUUCGGAUCAGGCAGGAUAUGUAUCUAACA | – | – | 5.09 nM | 5.32 nM
UAGGAUCAACGAGGAUAUAAUAGGUUCAAUUUUUUAUAUUGUUUACAUGAGGAUCACCCAUGUUAUUAGAAGGCGUAUGGGAUU | 53.5 nM | 36.9 nM | – | –
AAAAAGUGAGGAUAUGCACUGUCCUGUAGACACGAGCAGUUGUAGAAGGCACAUGAGGAUCACCCAUGUUUAAA | – | – | 29.2 nM | 25.9 nM
CGUCGAUACCAGAAGGACAUGAGGAUCACCCAUGUAGGAUAUGGGUGACCGGGAUGGCAGACACGGUGCCCGGGCACAUGCGAC | 28.9 nM | 9.54 nM | – | –

Sequence | apparent Kd [1] | apparent Kd [2] | apparent Kd [3] | apparent Kd [4]
GUGGUCUGACAUGAGGAUCACCCAUGUGGAAUAAAUACGGGUUAGGAUAUCUUGAGGAUCACCCAAGAGAAGGGAUCGAUUGUU | 52.8 nM | 45 nM | – | –
GCACGAUCCUCAGGAUAUCACUGAAACAUGAGGAUCACCCAUGUGCGCAGAUGAGAAGGGAGGACUCCGUCUGACUAAAUGUUA | 109 nM | 10.6 nM | – | –
UGGUACAUGGGAGGAUAUCAUGUGAUAACAUGAGGAUCACCCAUGUCGAUGGAGACAUCGGAGAUUGAGAAGGCCCAUGUACCU | 1190 nM | 96.5 nM | – | –
AAAAAGCGAGGAUAUACGAGUCAAAGAAAAGACAAGGAGAAACAUGAGGAUCACCCAUGUAGAAGGCGCAAAAA | – | – | 20.5 nM | 23.3 nM
GACUGCCGAGGAUAUACAUGAGGAUCACCCAUGUGCUUCAGCAUUUUUUAAUGCAUGGGUAGAAGGCGGUAGUU | – | – | 35.4 nM | 60.7 nM
CCGAAUGUCACAGGAUAUGGUCCGGGCACGCGACCAGAAGGGUGAUCUUACAUGAGGAUCACCCAUGUAUAGGCGUUAGGCUAC | 32.9 nM | 442 nM | – | –
CUUAAAGACGAGAAGGCUGAUUUGACAUGAGCGUCAGCCGUGUAACAUGAGGAUCACCCAUGUGCGGAGGAUAUUGAUCUUGAG | 12.3 nM | 13.9 nM | – | –
AUGAAAUACUAGCACGGCGCGGCACAGGAUAUGCCUCAACAUGAGGAUCACCCAUGUCACUGUAGGUAGAAGGGUGUUAGCGAA | 18.4 nM | 5.52 nM | – | –
GGUUCGAAAGUGAGGAUAUGCUGGUCCUUGGAUCAGCAGAAGGCACAUGAGGAUCACCCAUGUCCAAGCGGACC | – | – | 59 nM | 398 nM
UCAUGACAUGAGGAUCACCCAUGUCAGGAUAUCUACAGAACCUCAUGUAAAAAACUGUAGAGAAGGGAUAUGAA | – | – | 22 nM | 25 nM
AAAACUCACGUAGGAUAUCAUUCCUUAAGGUAGUGAGAAGGACGUGACUACAUGUCCUAAAACAUGAGGAUCACCCAUGUAGGC | – | – | 33.5 nM | 26.5 nM
UUGUUCUGAGGAUAUACAUGAGGAUCACCCAUGUGUUUCAGCUAGGAGACUAGCGAAAGUAGAAGGCUGUUCUC | – | – | 16.7 nM | 17.9 nM
GGAUAGGACAGAGGAUAUACGUGCUAGAGAUACUAGCAAAAUUUCCUCACAUGAGGAUCACCCAUGUAGAAGGUUGUCCUAUCG | – | – | 5.14 nM | 11.8 nM
UUUUUAUAACAAGGAUAUACUAAACAUGAGGAUCACCCAUGUAAUAUUAUGAGUGAGAGAGAGAAGUAGAAGGUGUAUUAUUUU | – | – | 96 nM | 120 nM
UGAUCUAUGUAGAAGGCCCAUAUCUAUAUUUAGGGAGGAUAUACAUGAGGAUCACCCAUGUAUAGAGCUAGUGGACUGGUCACC | – | – | 37.7 nM | 48.1 nM
GUAGCAUACCGAGGAUAUUCAUGGAAUAAAUAAACAUGAGGAUCACCCAUGUGGCGAAAGCCUAGGGAGAAGGCGGAAUGCUAC | 269 nM | 446 nM | – | –
AACAGGACAGGAUAUACAUGAGGAUCACCCAUGUAGGAAACAAGCAGAGUACCAAAAAGUAGAAGGGUCAUGGA | – | – | 60.2 nM | 79.5 nM
CGGUGUCAUGUAAGGAUAUCGCAUCCCAGCGGAUACGAGAAGGUACAUGAGGAUCACCCAUGUACGAUAAAAUA | – | – | 14.3 nM | 17.5 nM
AAAGCAAUGUCAUGCUCACCGGACAGAAGGCAAUGUGGGCAGCCCGACAUGAGGAUCACCCAUGUUGAGGAUAUGUCCCGUCCU | – | – | 2.53 nM | 2.54 nM
GUCGGAAACGACAAGUAGCAAUCGGAGGAUAUUCAUUAAAACAUGAGGAUCACCCAUGUAAAUUGGGAGAAGGCCGAUUGCUAC | 17.8 nM | 5.31 nM | – | –
UUUUAACAUGAGGAUCACCCAUGUGAGGAUAUCGAAAUUUAUAUUUAUAUUAAUUUAUCGAGAAGGCACAUUUU | – | – | 149 nM | 164 nM
AGCUAGUCAGGAUAUACGAGAACGAACGAAGCAGUGAAGGGACAUGAGGAUCACCCAUGUAGAAGGGACUAGCA | – | – | 36 nM | 82.6 nM
UUUAUUUAGGCAGGAUAUACAUGUAUAUAUAAUUUUUUAUAUAUUAUUACAUGAGGAUCACCCAUGUAGAAGGGCCUUAUUAUA | – | – | 41.9 nM | 54.7 nM
GGGCGGCGAGGAUAUGCAGGGCGGGCGCGCGGGCGCGCGCGACAUGAGGAUCACCCAUGUAGAAGGCGCCGGGC | – | – | 19.1 nM | 129 nM
